Compound activity deposited in PubChem by several laboratories.
NF-kB neuron act – NF-kB expression increase, human neuronal cells; fold change at 12.5 µM; NF-kB reporter expression; active compounds read high; AID 1239; actives 1.6% (n = 190,000); in the data active = fold change above about 3.3
FLuc act counter – firefly luciferase counter-screen for stimulation assays. ATPlite luciferase biochemical, luminescence, 10 min; 0 = ATP-free wells, 1 = DMSO control. AID 1027. P08659. activation factor at 10 µM. 200,000 tested, under 10 active;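 active = luciferase activation factor, scaled between plate controls, of at least 2 with compound at 10 µM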
Target sequence (P08659 whole entry, looked up): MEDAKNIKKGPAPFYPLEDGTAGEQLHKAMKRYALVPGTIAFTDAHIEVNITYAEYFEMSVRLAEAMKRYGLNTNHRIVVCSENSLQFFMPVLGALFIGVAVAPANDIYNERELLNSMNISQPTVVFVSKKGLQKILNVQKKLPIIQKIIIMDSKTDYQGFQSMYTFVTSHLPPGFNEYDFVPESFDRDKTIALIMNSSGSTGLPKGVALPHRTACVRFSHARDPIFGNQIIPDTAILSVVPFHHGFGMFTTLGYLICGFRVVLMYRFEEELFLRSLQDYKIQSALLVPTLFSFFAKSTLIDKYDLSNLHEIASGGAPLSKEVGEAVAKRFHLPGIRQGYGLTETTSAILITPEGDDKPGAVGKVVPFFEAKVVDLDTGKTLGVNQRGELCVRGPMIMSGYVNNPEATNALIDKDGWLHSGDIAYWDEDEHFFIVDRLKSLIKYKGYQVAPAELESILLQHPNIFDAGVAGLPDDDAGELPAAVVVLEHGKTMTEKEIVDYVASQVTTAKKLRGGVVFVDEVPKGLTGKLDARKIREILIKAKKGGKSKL
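System: luciferase plus luciferin reagent, cell-free; medium: PBS as buffer for the ATP substrate; dosing: test compounds dosed from 2 mM stocks in 100% DMSO; timing: 10 min post-reagent at room temperature; measured by: luminescence measurement of luciferase light output; evaluation: luciferase activation, seen as luminescence increase over controls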
STAT1 activator – increases IFN-gamma driven STAT1 reporter signal | NIH 3T3 STAT1-luciferase reporter, luminescence; 100% = IFN-gamma alone, no compound | activation (% of control), % at 5.5 µM | actives 2.6% (n = 200,000) | AID 932;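 active = activation above the screen-wide mean activation plus 3 SD, cut at about 130% in these data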;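 note: raw ratio to IFN-gamma control signal so 100% means no change and 0% no light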
FLuc inhib CS – inhibits firefly luciferase, flagging false hits in luciferase inhibition screens | P08659 | ATPLite firefly luciferase biochemical luminescence, 10 min | inhibition, % at 10 µM | actives 1.5% (n = 200,000) | AID 1006;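 active = inhibition above about 50% when tested at 10 µM, limit read from the data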
APP 5'UTR act – APP 5'UTR luciferase reporter activation. SH-SY5Y APP 5'UTR luciferase reporter, luminescence; zero percent = DMSO vehicle wells. actives 1% (n = 190,000). activation, % at 2 µM;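 active = activation above a set limit, based on mean plus 3 SD of controls, cut at about 140% in these data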
Numbers without * were called inactive; . = no result shown. Sampled rows, rich in hits. Any-hit rate of the full collection: about 4.3%.

SMILES	NF-kB neuron act	FLuc act counter	STAT1 activator	FLuc inhib CS	APP 5'UTR act
O=C(CNS(=O)(=O)c1cccc(Cl)c1)Nc1ccc(-c2nc3ccccc3s2)cc1	1.9	0.9	145*	9	129
O=C(COC(=O)c1ccccc1NC(=O)c1ccco1)Nc1ccc2c(c1)OCO2	1.2	1	99	1	9
Oc1csc(Cc2nc(-c3ccccc3F)cs2)n1	1.9	1	144*	1	18
CSc1ccc(Cl)c(C(=O)OCC(=O)N(C)CCC#N)c1	1.2	1.1	96	-6	5
Cc1ccc(NC(=O)Nc2ccc(F)cc2)nc1	2.1	0.9	136*	11	35
CC(=O)Nc1ccc(C(=O)Nc2ccc3c(c2)OCO3)cc1	1.6	1	108	-2	9
COc1ccc2cc(-c3csc(-c4cccnc4)n3)ccc2c1	2.6	0.7	124	27	6
Cc1[nH]c2ccccc2c1C(=O)C(=O)N1CC=C(c2ccccc2)CC1	1	1	103	-4	-3
COc1ccccc1-n1cnc2sc(-c3ccccc3)cc2c1=O	1.4	1	99	2	5
COc1ccc(C2=Nc3ccccc3OC2)cc1	8.4*	0.5	123	51*	128
CCCCSc1nc2c(cnn2-c2ccccc2)c(=O)n1N	4.7*	0.9	141*	5	168*
O=C(Nc1nc(=S)ss1)c1c(F)cccc1F	1	1	102	-4	-2
CCOC(=O)CSc1ccc(-c2nc3ccccc3[nH]2)cn1	0.92	0.8	110	22	18
CC1CC1C(=O)OCC(=O)Nc1ccccc1Oc1ccccc1 (stereo not drawn)	0.97	1	94	-1	0
CC(C)CC(=O)N1CCN(S(=O)(=O)c2ccc3ccccc3c2)CC1	0.91	1	99	-3	2
O=C(/C=C/c1cccs1)c1ccc(N2CCOCC2)cc1	3.2	0	120	96*	236*
CS(=O)(=O)N1CCN=C1SCc1ccc([N+](=O)[O-])cc1	1.2	1	104	-3	-16
CN(C)/C=C1/C(=O)N(c2ccc([N+](=O)[O-])cc2)N=C1c1ccccc1	1.8	1.1	144*	-6	42
C=CCSc1nc2ccccc2n1C(=O)/C=C/c1ccc(OC)c(OC)c1	0.99	1	93	1	-8
CCn1cnc2cc(NCc3nc4ccccc4n3C)ccc21	5.5*	0.5	124	53*	146*
Cc1cccc2sc(NC(=O)c3ccc(Cl)s3)nc12	1.1	1	111	0	18
Cc1cccc(OCCN2C(=O)c3ccccc3C2=O)c1	1.9	0.9	140*	10	18
CN(C)c1ccc(-c2noc(-c3ccccc3O)n2)cc1	1.5	0.4	97	58*	144*
CCCCSc1ccc2nc(-c3ccc(C#N)cc3)cn2c1	2.2	0.9	131*	13	37
Cc1cc2nc(-c3ccc(SCC(=O)N4CCOCC4)nc3)[nH]c2cc1C	1.2	0.3	123	73*	65
SMILES	NF-kB neuron act	FLuc act counter	STAT1 activator	FLuc inhib CS	APP 5'UTR act
COc1ccc(-c2cc(=O)c3cc(O)ccc3o2)cc1	6.5*	0.5	145*	54*	129
CS(=O)(=O)N(Cc1ccccc1)c1ccccc1C(=O)N1CCN(c2ccccc2)CC1	0.96	1.1	98	-5	-8
Cc1ccc(-n2nnc3ccccc3c2=O)cc1C	2.1	0.9	134*	12	86
Cn1cc(CN(CCO)Cc2cccs2)c(-c2ccccc2F)n1	1.2	1.1	97	-6	-7
COc1ccc(NC(=O)c2cc(-c3ccco3)on2)cc1	1.3	1	149*	5	-5
COc1cc(/C=N/N=C2/NC(=O)C(CC(=O)O)S2)ccc1OCc1ccc(Cl)cc1 (stereo not drawn)	2.5	1	130*	-3	84
COn1c(-c2ccc(Cl)cc2)nc2ccc(Cl)cc21	2	0.9	116	10	.
CC(=O)c1ccc(Nc2ncnc3c2oc2ccccc23)cc1	2.5	1	161*	-4	21
O=C(Nc1ccccc1Cl)c1cnccn1	1.1	1	94	0	-7
CCOC(=O)C1(CC2CC2)CCN(C(=O)c2cccnc2C)CC1	1.3	1	114	-3	8
CC(=O)Oc1cccc(/C=C2\C=C(c3ccc(C)cc3)OC2=O)c1	1.1	0.6	102	44	4
O=C(O)COc1ccccc1/C=N/NC(=O)c1ccc(F)cc1	0.98	0.5	103	53*	10
O=C(Nc1ccc(C(=O)N2CCOCC2)cc1)Nc1ccc(Cl)cc1Cl	0.82	1	99	1	14
Cc1c(NC(=O)COC(=O)c2ccccc2Cl)c(=O)n(-c2ccccc2)n1C	1.1	1.1	106	-9	-4
CCOC(=O)N1CCN(c2nc(C)cc(C(F)(F)F)n2)CC1	4.9*	1.1	89	-6	24
COc1cccc2cc(C(C)=O)oc12	1.3	1	102	-5	-13
CC1(C(=O)NCC2CCCO2)Oc2cccnc2NC1=O (stereo not drawn)	.	1	101	0	-2
Cc1cc(C)c(C#N)c(SCc2nnc(-c3ccccc3[N+](=O)[O-])o2)n1	3.2	0.9	140*	6	213*
CN(C)c1ccc(CC(=O)c2nc3ccccc3s2)cc1	1.2	1	134*	2	92
CCOC(=O)CSc1ccc(-c2nc3cc(C)c(C)cc3[nH]2)cn1	0.88	0.4	110	64*	16
CCOC(=O)c1sc(N/N=C/c2cccc(C)c2)nc1C	1.6	1	130*	3	15
CC(C)C(=O)Nc1cccc(NC(=O)c2cc3ccccc3o2)c1	1.5	0.7	130*	30	36
O=C(NCCOCCNC(=O)OCc1ccccc1)OCc1ccccc1	0.99	1.1	91	-5	6
Cc1ccc(C)c(/C=C/C(=O)c2ccccc(=O)c2O)c1	1	1	76	-2	-38
CCOc1ccc(NC(=S)Nc2ccccc2C2(C)CC2)cc1	1	1.1	83	-8	9
O=c1c2cc(-c3ccccc3)sc2ncn1/N=C/c1ccco1	2.4	0.9	129*	6	20
O=Cc1s/c(=N\S(=O)(=O)c2ccccc2)n(CCCCl)c1Cl	0.12	1.1	136*	-6	-95
Cc1ccc2nc(NC(=O)c3ccc4ncsc4c3)sc2c1	4.1*	0.6	147*	41	172*
Cc1csc(SCC(=O)NC(=O)NCCC(C)C)n1	1.3	1.1	99	-8	15
Fc1ccc(-c2ccc(Nc3cccc(F)c3)nn2)cc1	1.7	0.9	144*	9	56
